ChEMBL document CHEMBL1138439, “Synthesis and structure-activity relationship of novel diarylpyrazole imide analogues as CB1 cannabinoid receptor ligands” (Bioorg Med Chem, 2009)
pIC50: −log10 of the molar value.

Tests used:
Cannabinoid receptor 1 = Cannabinoid receptor 1 (Rattus norvegicus, UniProt P20272); experiment: Displacement of [3H]CP-55940 from CB1R in Sprague-Dawley rat cerebellar membrane; design: species or system Cerebellum; conditions: for pIC50: read-out: IC50
Mus musculus = experiment: Reduction in body weight of diet induced obese C57BL/6J mouse at 10 mL/kg, po for 14 days; format: functional; design: scale not given: the % may be the effect or the level left
Summary of the method: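 Body weight change (g) from start was tracked daily over days 0–14 and compared with a vehicle-treated control group.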

Cannabinoid receptor 1, sequence (P20272 whole entry): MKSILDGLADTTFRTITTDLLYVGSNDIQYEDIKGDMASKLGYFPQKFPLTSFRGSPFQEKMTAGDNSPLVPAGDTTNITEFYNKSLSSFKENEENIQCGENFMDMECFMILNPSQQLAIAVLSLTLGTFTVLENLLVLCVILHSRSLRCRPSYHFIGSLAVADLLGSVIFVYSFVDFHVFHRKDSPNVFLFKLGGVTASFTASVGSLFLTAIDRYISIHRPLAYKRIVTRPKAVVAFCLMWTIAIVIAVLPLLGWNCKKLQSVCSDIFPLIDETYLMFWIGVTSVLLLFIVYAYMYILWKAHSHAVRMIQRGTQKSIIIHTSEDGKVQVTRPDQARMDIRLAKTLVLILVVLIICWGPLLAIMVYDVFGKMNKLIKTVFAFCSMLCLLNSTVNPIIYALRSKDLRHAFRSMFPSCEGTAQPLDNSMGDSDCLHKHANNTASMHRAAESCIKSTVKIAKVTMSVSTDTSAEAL

SMILES	pIC50 (Cannabinoid receptor 1)	also measured
CCCCS(=O)(=O)NC(=O)c1nn(-c2ccc(Cl)cc2Cl)c(-c2ccc(Cl)cc2)c1C	< 5.00	–
Cc1c(C(=O)NC(=O)NCC2CCCCC2)nn(-c2ccc(Cl)cc2Cl)c1-c1ccc(Cl)cc1	–	IC50 (Cannabinoid receptor 1): ND(Insoluble)
Cc1c(C(=O)N(C)C(=O)C2CCCCC2)nn(-c2ccc(Cl)cc2Cl)c1-c1ccc(Cl)cc1	6.78	–
CCCS(=O)(=O)NC(=O)c1nn(-c2ccc(Cl)cc2Cl)c(-c2ccc(Cl)cc2)c1C	< 5.00	–
Cc1c(C(=O)NS(=O)(=O)C(C)C)nn(-c2ccc(Cl)cc2Cl)c1-c1ccc(Cl)cc1	< 5.00	–
Cc1c(C(=O)NS(=O)(=O)Cc2ccccc2)nn(-c2ccc(Cl)cc2Cl)c1-c1ccc(Cl)cc1	< 5.00	–
Cc1c(C(=O)N(C)C(=O)C(C)(C)C)nn(-c2ccc(Cl)cc2Cl)c1-c1ccc(Cl)cc1	6.66	–
Cc1c(C(=O)NS(=O)(=O)c2ccc(F)cc2)nn(-c2ccc(Cl)cc2Cl)c1-c1ccc(Cl)cc1	5.92	–
Cc1c(C(=O)NS(=O)(=O)c2cccc(F)c2)nn(-c2ccc(Cl)cc2Cl)c1-c1ccc(Cl)cc1	< 5.00	–
CCC(CC)C(=O)N(C)C(=O)c1nn(-c2ccc(Cl)cc2Cl)c(-c2ccc(Cl)cc2)c1C	6.58	–
Cc1c(C(=O)NS(=O)(=O)c2ccccc2)nn(-c2ccc(Cl)cc2Cl)c1-c1ccc(Cl)cc1	5.44	–
CCC(C)(C)C(=O)N(C)C(=O)c1nn(-c2ccc(Cl)cc2Cl)c(-c2ccc(Cl)cc2)c1C	6.64	–
Cc1c(C(=O)NC(=O)C(C)(C)C)nn(-c2ccc(Cl)cc2Cl)c1-c1ccc(Cl)cc1	–	Activity (Mus musculus): 2.2%
Cc1ccc(S(=O)(=O)NC(=O)c2nn(-c3ccc(Cl)cc3Cl)c(-c3ccc(Cl)cc3)c2C)cc1	< 5.00	–
Cc1c(C(=O)NS(=O)(=O)c2ccc(Cl)cc2)nn(-c2ccc(Cl)cc2Cl)c1-c1ccc(Cl)cc1	< 5.00	–
CCCC(CCC)C(=O)N(C)C(=O)c1nn(-c2ccc(Cl)cc2Cl)c(-c2ccc(Cl)cc2)c1C	6.61	–
Cc1c(C(=O)NC(=O)NC(C)(C)C)nn(-c2ccc(Cl)cc2Cl)c1-c1ccc(Cl)cc1	–	IC50 (Cannabinoid receptor 1): ND(Insoluble)
Cc1c(C(=O)NS(=O)(=O)c2cccc(Cl)c2)nn(-c2ccc(Cl)cc2Cl)c1-c1ccc(Cl)cc1	5.92	–
Cc1c(C(=O)NN2CCCCC2)nn(-c2ccc(Cl)cc2Cl)c1-c1ccc(Cl)cc1 [RIMONABANT]	–	Activity (Mus musculus): 11.5%
